Assay results: ChEMBL document CHEMBL2424572 (J Med Chem, 2013); call rule not given here

Key:
[1] = target: Matrix metalloproteinase-9 (Homo sapiens, UniProt P14780); experiment: Inhibition of MMP-9 (unknown origin) using 7-methoxycoumarin-4-yl)acetyl-Pro-Leu-Gly-Leu-(3-(2,4-dinitrophenyl)-L-2,3-diamino-propionyl)Ala-Arg-NH2 as substrate preincubated for 30 mins followed by substrate addition by fluorescence assay
How it was run: (§1)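 Activated MMP (2 nM) preincubated with inhibitor (10 pM to 1 mM) in 50 mM Tris-HCl pH 7.5, 0.2 M NaCl, 5 mM CaCl2, 20 μM ZnSO4, 0.05% Brij 35, 37 °C for 30 min.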

Neutrophil collagenase = Neutrophil collagenase (Homo sapiens, UniProt P22894); experiment: Inhibition of MMP-8 (unknown origin) using 7-methoxycoumarin-4-yl)acetyl-Pro-Leu-Gly-Leu-(3-(2,4-dinitrophenyl)-L-2,3-diamino-propionyl)Ala-Arg-NH2 as substrate preincubated for 30 mins followed by substrate addition by fluorescence assay; how it was run: as §1
Chain of Neutrophil collagenase (P22894 whole entry): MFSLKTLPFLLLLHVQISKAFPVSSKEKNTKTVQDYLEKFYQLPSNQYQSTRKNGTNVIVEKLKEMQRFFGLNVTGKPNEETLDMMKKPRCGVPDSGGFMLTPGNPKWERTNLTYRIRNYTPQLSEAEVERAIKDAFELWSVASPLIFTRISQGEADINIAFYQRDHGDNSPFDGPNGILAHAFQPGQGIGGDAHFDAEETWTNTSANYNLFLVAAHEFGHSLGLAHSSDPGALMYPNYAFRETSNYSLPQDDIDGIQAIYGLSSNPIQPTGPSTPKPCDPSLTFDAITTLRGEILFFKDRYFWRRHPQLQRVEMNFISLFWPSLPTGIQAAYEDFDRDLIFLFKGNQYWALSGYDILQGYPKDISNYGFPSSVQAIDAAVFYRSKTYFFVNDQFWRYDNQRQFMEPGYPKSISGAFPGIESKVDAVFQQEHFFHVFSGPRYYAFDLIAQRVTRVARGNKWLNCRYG

Collagenase 3 = Collagenase 3 (Homo sapiens, UniProt P45452); experiment: Inhibition of MMP-13 (unknown origin) using 7-methoxycoumarin-4-yl)acetyl-Pro-Leu-Gly-Leu-(3-(2,4-dinitrophenyl)-L-2,3-diamino-propionyl)Ala-Arg-NH2 as substrate preincubated for 30 mins followed by substrate addition by fluorescence assay; how it was run: as §1
[2] = target: 72 kDa type IV collagenase (Homo sapiens, UniProt P08253); experiment: Inhibition of MMP-2 (unknown origin) using 7-methoxycoumarin-4-yl)acetyl-Pro-Leu-Gly-Leu-(3-(2,4-dinitrophenyl)-L-2,3-diamino-propionyl)Ala-Arg-NH2 as substrate preincubated for 30 mins followed by substrate addition by fluorescence assay; how it was run: as §1
Chain of 72 kDa type IV collagenase (P08253 whole entry): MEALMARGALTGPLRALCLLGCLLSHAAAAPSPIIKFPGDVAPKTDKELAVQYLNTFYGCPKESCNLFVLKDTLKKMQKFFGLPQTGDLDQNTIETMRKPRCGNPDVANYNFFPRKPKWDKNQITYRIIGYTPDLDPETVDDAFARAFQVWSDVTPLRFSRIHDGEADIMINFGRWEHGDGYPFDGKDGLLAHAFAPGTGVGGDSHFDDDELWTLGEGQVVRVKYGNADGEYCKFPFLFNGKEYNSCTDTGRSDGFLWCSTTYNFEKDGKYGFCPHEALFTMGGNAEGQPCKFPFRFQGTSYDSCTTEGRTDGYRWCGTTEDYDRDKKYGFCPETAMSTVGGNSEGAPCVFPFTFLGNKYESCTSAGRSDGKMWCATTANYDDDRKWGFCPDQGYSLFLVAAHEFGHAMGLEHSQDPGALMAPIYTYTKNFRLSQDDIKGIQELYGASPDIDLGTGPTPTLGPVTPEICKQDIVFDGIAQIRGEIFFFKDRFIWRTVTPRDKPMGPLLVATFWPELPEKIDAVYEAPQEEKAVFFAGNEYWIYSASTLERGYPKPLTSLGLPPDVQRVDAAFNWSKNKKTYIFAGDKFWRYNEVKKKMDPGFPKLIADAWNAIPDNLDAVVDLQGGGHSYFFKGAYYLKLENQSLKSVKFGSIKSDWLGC

Mus musculus [3] = experiment: Biodistribution in wild type CD1 mouse small intestine assessed as metabolite 3 at 11.1 MBq, iv measured at 30 mins by gamma counting-based HPLC analysis; type: ADME, organism-based; details: in vivo, 0.5 h
How it was run: (§2)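 About 11.1 MBq injected by tail vein (≤200 μL) into three mice, killed 30 min p.i. Tissues weighed and homogenized in 1% SDS/PBS, extracted with acetonitrile/acetic acid, frozen on dry ice, thawed, centrifuged 13000 rpm 8 min. Supernatants gamma-counted against a dose aliquot for %ID/g, then radio-HPLC on C18 (acetonitrile/water, 0.05% TFA).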

Lung = experiment: Biodistribution in […] mouse lung at 250 kBq/g, iv after 90 to 120 mins by PET analysis; type: ADME, organism-based; details: in vivo
How it was run: (§3)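 Tracer dosed at 250 kBq/g body weight as a tail-vein bolus (100 μL, flushed with 100 μL saline) into C57/Bl6 mice, then PET scanning on a submillimeter-resolution small-animal scanner. Time-activity curves were drawn for regions of interest as %ID; images cover frames up to 90−120 min p.i.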

[4] = 1-octanol-PBS buffer partition coefficient, log D of the compound at 20 kBq after 1 min by gamma counting analysis; type: physicochemical
Mus musculus [5] = experiment: Biodistribution in wild type CD1 mouse gall bladder assessed as metabolite 1 at 11.1 MBq, iv measured at 30 mins by gamma counting-based HPLC analysis; type: ADME, organism-based; details: in vivo, 0.5 h; how it was run: as §2
Mus musculus [6] = experiment: Biodistribution in […] mouse myocardium at 250 kBq/g, iv after 90 to 120 mins by PET analysis; type: ADME, organism-based; details: in vivo; how it was run: as §3
Mus musculus [7] = experiment: Biodistribution in wild type CD1 mouse gall bladder assessed as metabolite 5 at 11.1 MBq, iv measured at 30 mins by gamma counting-based HPLC analysis; type: ADME, organism-based; details: in vivo, 0.5 h; how it was run: as §2
Mus musculus [8] = experiment: Biodistribution in wild type CD1 mouse gall bladder assessed as metabolite 4 at 11.1 MBq, iv measured at 30 mins by gamma counting-based HPLC analysis; type: ADME, organism-based; details: in vivo, 0.5 h; how it was run: as §2
Mus musculus [9] = experiment: Biodistribution in wild type CD1 mouse small intestine assessed as metabolite 1 at 11.1 MBq, iv measured at 30 mins by gamma counting-based HPLC analysis; type: ADME, organism-based; details: in vivo, 0.5 h; how it was run: as §2
Mus musculus [10] = experiment: Biodistribution in wild type CD1 mouse gall bladder assessed as metabolite 2 at 11.1 MBq, iv measured at 30 mins by gamma counting-based HPLC analysis; type: ADME, organism-based; details: in vivo, 0.5 h; how it was run: as §2
Brain = experiment: Biodistribution in […] mouse brain at 250 kBq/g, iv after 90 to 120 mins by PET analysis; type: ADME, organism-based; details: in vivo; how it was run: as §3
Serum = experiment: Metabolic stability in mouse serum at 5 MBq after 30 to 120 mins by radio-HPLC analysis; type: ADME, cell-free
How it was run: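 PBS-formulated radioligand (20 μL, 5 MBq) added to 200 μL mouse serum at 37 °C. 20 μL samples taken at 10−120 min, quenched in MeOH/CH2Cl2 1:1 and centrifuged 2 min. Organic layer analysed by radio-HPLC, isocratic 35% CH3CN/water (0.1% TFA) for 13 min, then gradient.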

Mus musculus [11] = experiment: Biodistribution in wild type CD1 mouse small intestine assessed as metabolite 5 at 11.1 MBq, iv measured at 30 mins by gamma counting-based HPLC analysis; type: ADME, organism-based; details: in vivo, 0.5 h; how it was run: as §2
Muscle tissue = experiment: Biodistribution in […] mouse muscle at 250 kBq/g, iv after 90 to 120 mins by PET analysis; type: ADME, organism-based; details: in vivo; how it was run: as §3
Kidney = experiment: Biodistribution in wild type CD1 mouse kidney assessed as metabolite 3 at 11.1 MBq, iv measured at 30 mins by gamma counting-based HPLC analysis; type: ADME, organism-based; details: in vivo, 0.5 h; how it was run: as §2

Chain of Matrix metalloproteinase-9 (P14780 whole entry): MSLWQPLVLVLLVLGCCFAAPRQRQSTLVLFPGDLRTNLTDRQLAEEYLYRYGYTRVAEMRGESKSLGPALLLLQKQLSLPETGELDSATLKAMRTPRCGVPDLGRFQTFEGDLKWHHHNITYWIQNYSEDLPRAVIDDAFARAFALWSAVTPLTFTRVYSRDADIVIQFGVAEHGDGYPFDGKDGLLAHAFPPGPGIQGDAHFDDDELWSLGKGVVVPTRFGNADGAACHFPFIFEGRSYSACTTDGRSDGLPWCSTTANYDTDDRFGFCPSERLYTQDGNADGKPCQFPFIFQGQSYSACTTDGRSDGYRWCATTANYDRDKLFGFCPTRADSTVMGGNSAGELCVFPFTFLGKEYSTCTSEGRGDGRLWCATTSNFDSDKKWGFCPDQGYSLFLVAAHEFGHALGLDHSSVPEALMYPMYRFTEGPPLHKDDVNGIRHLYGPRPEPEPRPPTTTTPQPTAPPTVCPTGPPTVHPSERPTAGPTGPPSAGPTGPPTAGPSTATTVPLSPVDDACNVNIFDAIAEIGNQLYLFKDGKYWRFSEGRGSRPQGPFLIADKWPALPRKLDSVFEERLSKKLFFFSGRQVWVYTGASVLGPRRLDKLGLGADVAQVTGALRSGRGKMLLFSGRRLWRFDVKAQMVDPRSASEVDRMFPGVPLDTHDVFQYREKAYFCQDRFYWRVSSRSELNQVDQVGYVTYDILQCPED

IC50 [1] | IC50 (Neutrophil collagenase) | IC50 (Collagenase 3) | IC50 [2] | Structure (SMILES) | further results
3 nM | 1 nM | 1 nM | 3 nM | COc1ccc(S(=O)(=O)N(CCn2cc(CN(C)S(=O)(=O)c3ccc(F)cc3)nn2)[C@@H](C(=O)NO)C(C)C)cc1 | 
4 nM | 1 nM | 1 nM | 4 nM | Cc1ccc(S(=O)(=O)N(CCN=[N+]=[N-])[C@@H](C(=O)NO)C(C)C)cc1 | 
3 nM | 0.9 nM | 0.3 nM | 2 nM | Cc1ccc(S(=O)(=O)N(CCn2cc(CCCF)nn2)[C@@H](C(=O)NO)C(C)C)cc1 | 
0.4 nM | 2 nM | 0.1 nM | 3 nM | Cc1ccc(S(=O)(=O)N(CCn2cc(COCCOCCOCCOCCOCCF)nn2)[C@@H](C(=O)NO)C(C)C)cc1 | 
6 nM | 4 nM | 3 nM | 3 nM | Cc1ccc(S(=O)(=O)N(CCn2cc(CCCCOc3cccnc3F)nn2)[C@@H](C(=O)NO)C(C)C)cc1 | 
4 nM | 1 nM | 1 nM | 4 nM | CC(C)[C@H](C(=O)NO)N(CCN=[N+]=[N-])S(=O)(=O)c1ccc(OCCF)cc1 | 
2 nM | 0.4 nM | 0.07 nM | 2 nM | CC(C)[C@H](C(=O)NO)N(CCn1cc(CCCF)nn1)S(=O)(=O)c1ccc(OCCF)cc1 | 
10 nM | 35 nM | 7 nM | 5 nM | CC(C)[C@H](C(=O)NO)N(CCn1cc(COCCOCCOCCOCCOCCF)nn1)S(=O)(=O)c1ccc(OCCF)cc1 | 
0.8 nM | 0.05 nM | 0.07 nM | 0.4 nM | CC(C)[C@H](C(=O)NO)N(CCn1cc(CCCCOc2cccnc2F)nn1)S(=O)(=O)c1ccc(OCCF)cc1 | 
3 nM | 0.7 nM | 0.1 nM | 4 nM | CC(C)[C@H](C(=O)NO)N(CCn1cc(CNS(=O)(=O)c2ccc(F)cc2)nn1)S(=O)(=O)c1ccc(OCCF)cc1 | 
11 nM | 5 nM | 1 nM | 9 nM | CC(C)[C@H](C(=O)NO)N(CCn1cc(CN(C)S(=O)(=O)c2ccc(F)cc2)nn1)S(=O)(=O)c1ccc(OCCF)cc1 | 
7 nM | 2 nM | 0.7 nM | 2 nM | CC(C)[C@H](C(=O)NO)N(Cc1cn(CCF)nn1)S(=O)(=O)c1ccc(OCCF)cc1 | 
0.2 nM | 0.2 nM | 0.6 nM | 2 nM | CC(C)[C@H](C(=O)NO)N(Cc1cn(CCOCCOCCOCCF)nn1)S(=O)(=O)c1ccc(OCCF)cc1 | 
0.2 nM | 0.3 nM | 0.3 nM | 0.5 nM | CC(C)[C@H](C(=O)NO)N(Cc1cn(CCOCCOCCOCCOc2cccnc2F)nn1)S(=O)(=O)c1ccc(OCCF)cc1 | 
 |  |  |  | COc1ccc(S(=O)(=O)N(CCn2cc(CCC[18F])nn2)[C@@H](C(=O)NO)C(C)C)cc1 | Drug uptake (Mus musculus [3]): 30.27 % ID/g; Drug uptake (Lung): Not Active; logD at 1 min [4]: 1.25; Drug uptake (Mus musculus [5]): 6.21 % ID/g; Drug uptake (Mus musculus [6]): Not Active; Drug uptake (Mus musculus [7]): 3.55 % ID/g; Drug uptake (Mus musculus [8]): 15.97 % ID/g; Drug uptake (Mus musculus [9]): 4.32 % ID/g; Drug uptake (Mus musculus [10]): 7.1 % ID/g; Drug uptake (Brain): Not Active; Stability (Serum): Stable; Drug uptake (Mus musculus [11]): 2.47 % ID/g; Drug uptake (Muscle tissue): Not Active; Drug uptake (Kidney): 0.67 % ID/g
6 nM | 2 nM | 9 nM | 0.9 nM | COc1ccc(S(=O)(=O)N(CCN=[N+]=[N-])[C@@H](C(=O)NO)C(C)C)cc1 | 
0.07 nM | 0.4 nM | 0.05 nM | 0.7 nM | COc1ccc(S(=O)(=O)N(CCn2cc(CCCF)nn2)[C@@H](C(=O)NO)C(C)C)cc1 | 
2 nM | 1 nM | 6 nM | 4 nM | COc1ccc(S(=O)(=O)N(CCn2cc(COCCOCCOCCOCCOCCF)nn2)[C@@H](C(=O)NO)C(C)C)cc1 | 
0.3 nM | 0.5 nM | 0.04 nM | 0.9 nM | COc1ccc(S(=O)(=O)N(CCn2cc(CCCCOc3cccnc3F)nn2)[C@@H](C(=O)NO)C(C)C)cc1 | 
0.6 nM | 0.2 nM | 0.09 nM | 5 nM | COc1ccc(S(=O)(=O)N(CCn2cc(CNS(=O)(=O)c3ccc(F)cc3)nn2)[C@@H](C(=O)NO)C(C)C)cc1 | 
